Measured values published in ChEMBL document CHEMBL4610004, “Lipidated α/Sulfono-α-AA heterogeneous peptides as antimicrobial agents for MRSA” (Bioorg Med Chem, 2020).
Values after ≈ are worked out from the molar mass of the structure shown. Active and inactive are the calls of the source. No cut-off for these calls is given here.

Assays:
[1] = test system: Staphylococcus aureus; assay: Antibacterial activity against methicillin-resistant Staphylococcus aureus ATCC 33591 assessed as reduction in bacterial growth incubated for 18 hrs by broth microdilution method; settings: ATCC 33591, 18 h
[2] = Hemolytic activity in human RBC assessed as hemoglobin release incubated for 1 hr; assay type: ADME, cell-based, Erythrocyte; settings: red blood cells (erythrocytes)
Summary of the method: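 Human red blood cells washed in PBS, pelleted at 1000g for 10 min, resuspended at 5% v/v. Compound serially diluted two-fold (50 µL) and mixed with 50 µL of the RBC suspension. Incubated 1 h at 37 °C, centrifuged 10 min at 3500 rpm, supernatant diluted with PBS, hemoglobin read at 540 nm. PBS defines 0% and 0.1% Triton X-100 defines 100% hemolysis. HC50 reported.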

[3] = test system: Staphylococcus aureus; assay: Induction of cell membrane disruption in methicillin-resistant Staphylococcus aureus ATCC 33591 assessed as increase in PI-positive cells at 5 ug/ml incubated for 2 hrs by DAPI and PI dye based fluorescence microscopy; assay type: organism-based
Summary of the method: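 Mid-log MRSA is incubated at 37 °C with peptide (5 µg/mL); the methods give 4 h and the legend gives 2 h. Cells are pelleted (3000g, 15 min) and PBS-washed. They are stained with DAPI (10 µg/mL, 0 °C, 15 min, dark), washed, then stained with PI (5 µg/mL). Untreated cells serve as controls. Imaged by optical microscopy at 100×.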

[4] = test system: Staphylococcus aureus; assay: Bactericidal activity against methicillin-resistant Staphylococcus aureus ATCC 33591 assessed as reduction in bacterial colonies formation at 12.5 ug/ml incubated for 120 min followed by dilution of the suspension and further incubation for 20 hrs on agar plate by time kill assay; assay type: functional, organism-based
Summary of the method: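 Bacteria are exposed to a range of peptide concentrations and sampled at 0, 10, 20, 30, 60 and 120 min. At each time point 100 µL of suspension is taken, diluted, and plated on agar for 20 h at 37 °C. Colonies are counted and expressed as log CFU/mL versus time. Done in triplicate.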

[5] = Selectivity index, ratio of HC50 for human RBC to MIC for methicillin-resistant Staphylococcus aureus ATCC 33591; assay type: toxicity; settings: red blood cells (erythrocytes)
Summary of the method: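 Selectivity = HC50 / MIC. For HC50, PBS-washed human RBCs (spun 1000g, 10 min) are diluted to 5% v/v and mixed 1:1 with twofold peptide dilutions. After 1 h at 37 °C, plates are spun and the diluted supernatant is read at 540 nm. PBS sets 0% and 0.1% Triton X-100 sets 100% hemolysis. MIC is by OD600 broth microdilution, 18 h, 37 °C.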

[6] = test system: Staphylococcus aureus; assay: Induction of cell membrane disruption in methicillin-resistant Staphylococcus aureus ATCC 33591 assessed as increase in depolarization measured for 30 mins by DiSC3 dye based fluorescence assay; assay type: organism-based
Summary of the method: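 Mid-log cells are washed in 5 mM HEPES then 5 mM glucose. They are resuspended (10⁸ CFU/mL) in HEPES/glucose/KCl 1:1:1 with 2 µM DiSC3. Fluorescence (ex 622, em 670 nm) is monitored 30 min at room temperature until minimal. Peptide is then added and the fluorescence rise followed as depolarization. Three trials, each in duplicate.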

CCCCCCCCCCCCCCCC(=O)N[C@@H](CCCCN)C(=O)NCCN([C@@H](C)C(=O)NCCN([C@@H](C)C(=O)NCCN([C@@H](C)C(N)=O)S(=O)(=O)c1ccccc1)S(=O)(=O)c1ccccc1)S(=O)(=O)c1ccccc1
MIC [1]: 10 µg/mL (≈ 8.72 µM)

CCCCCCCC(=O)N[C@@H](CCCCN)C(=O)NCCN([C@@H](C)C(N)=O)S(=O)(=O)c1ccc(Cl)cc1
MIC [1]: > 25 µg/mL

CCCCCCCCCCCCCCCC(=O)N[C@@H](CCCCN)C(=O)NCCN([C@@H](C)C(N)=O)S(=O)(=O)c1ccc(Cl)cc1
HC50 at 1 h [2]: 62.5 µg/mL | Activity [3]: Active | MIC [1]: 1 µg/mL (≈ 1.49 µM) | Activity [4]: Active | selectivity ratio [5]: 62.5 | Activity [6]: Active

CCCCCCCCCC(=O)N[C@@H](CCCCN)C(=O)NCCN([C@@H](C)C(N)=O)S(=O)(=O)c1ccc(Cl)cc1
MIC [1]: > 25 µg/mL

CCCCCCCCCCCC(=O)N[C@@H](CCCCN)C(=O)NCCN([C@@H](C)C(N)=O)S(=O)(=O)c1ccc(Cl)cc1
MIC [1]: 5 µg/mL (≈ 8.11 µM)

CCCCCCCCCCCCCCCC(=O)N[C@@H](CCCCN)C(=O)NCCN([C@@H](C)C(=O)NCCN([C@@H](C)C(N)=O)S(=O)(=O)c1ccccc1)S(=O)(=O)c1ccccc1
MIC [1]: 2 µg/mL (≈ 2.24 µM)

CCCCCCCCCCCCCCCC(=O)N[C@@H](CCCCN)C(=O)NCCN([C@@H](C)C(=O)NCCN([C@@H](C)C(=O)NCCN([C@@H](C)C(N)=O)S(=O)(=O)c1ccc(Br)cc1)S(=O)(=O)c1ccc(Br)cc1)S(=O)(=O)c1ccc(Br)cc1
MIC [1]: > 25 µg/mL

CCCCCCCCCCCCCCCC(=O)N[C@@H](CCCCN)C(=O)NCCN([C@@H](C)C(=O)NCCN([C@@H](C)C(=O)NCCN([C@@H](C)C(N)=O)S(=O)(=O)c1ccc(Cl)cc1)S(=O)(=O)c1ccc(Cl)cc1)S(=O)(=O)c1ccc(Cl)cc1
MIC [1]: > 25 µg/mL

CCCCCCCCCCCCCC(=O)N[C@@H](CCCCN)C(=O)NCCN([C@@H](C)C(N)=O)S(=O)(=O)c1ccc(Cl)cc1
MIC [1]: 5 µg/mL (≈ 7.76 µM)

CCCCCCCCCCCCCCCC(=O)N[C@@H](CCCCN)C(=O)NCCN([C@@H](C)C(=O)NCCN([C@@H](C)C(N)=O)S(=O)(=O)c1ccc(Br)cc1)S(=O)(=O)c1ccc(Br)cc1
MIC [1]: 5 µg/mL (≈ 4.76 µM)

CCCCCCCCCCCCCCCC(=O)N[C@@H](CCCCN)C(=O)NCCN([C@@H](C)C(N)=O)S(=O)(=O)c1ccccc1
MIC [1]: 5 µg/mL (≈ 7.84 µM)

CCCCCCCCCCCCCCCC(=O)N[C@@H](CCCCN)C(=O)NCCN([C@@H](C)C(N)=O)S(=O)(=O)c1ccc(Br)cc1
MIC [1]: 2 µg/mL (≈ 2.79 µM)

CCCCCCCCCCCCCCCC(=O)N[C@@H](CCCCN)C(=O)NCCN([C@@H](C)C(=O)NCCN([C@@H](C)C(N)=O)S(=O)(=O)c1ccc(Cl)cc1)S(=O)(=O)c1ccc(Cl)cc1
MIC [1]: 10 µg/mL (≈ 10.4 µM)
